M1 ag parental: counter-screen for M1 agonists: effect in parental CHO-K1 cells; Fluo-8 calcium fluorescence; scaled to maximal ATP response, vehicle zero; AID 602248; activation, % at 3 µM; actives 0.48% (n = 360,000); in the data active means activation above about 15%;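 further: untransfected CHO-K1 host cells lacking M1 receptor as counterscreen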
OX1R antag-1: OX1R (human) antagonism | OX1R-expressing cells, FRET antagonist read-out | actives 1.8% (n = 330,000) | O43613 | inhibition, % at 6.6 µM; in the data active means inhibition mostly above about 38%, no sharp cut-off; inactive means mostly below about 40%;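 further: 0% = agonist challenge alone and 100% = reference antagonist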
Target sequence (O43613 whole entry, looked up): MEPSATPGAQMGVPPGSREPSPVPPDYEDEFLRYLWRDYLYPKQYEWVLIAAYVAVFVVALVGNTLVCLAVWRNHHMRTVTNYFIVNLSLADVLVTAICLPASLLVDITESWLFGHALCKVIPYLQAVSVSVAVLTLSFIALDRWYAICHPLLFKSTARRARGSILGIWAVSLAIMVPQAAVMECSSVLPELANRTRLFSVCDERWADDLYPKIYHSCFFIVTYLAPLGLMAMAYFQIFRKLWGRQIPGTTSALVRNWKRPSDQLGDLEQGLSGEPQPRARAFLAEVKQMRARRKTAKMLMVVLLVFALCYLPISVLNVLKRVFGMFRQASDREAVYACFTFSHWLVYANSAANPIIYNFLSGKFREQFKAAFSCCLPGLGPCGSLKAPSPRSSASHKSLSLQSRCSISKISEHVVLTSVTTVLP
CHO-K1 Ca PAM: nonselective activator or artifact in parental CHO-K1 calcium assay; ATP EC20, Fluo-8 calcium fluorescence; 0% at ATP EC20, 100% at ATP max; actives 0.02% (n = 360,000); activation, % at 3 µM; AID 602247;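 active means activation above the run cutoff, the mean activation of all test compounds plus 3 SD, cut at about 40% in these data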;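 further: peak over basal fluorescence ratio in a 140 s read after ATP addition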
CHO-K1 Ca antag: counter-screen for M1 antagonists: effect in parental CHO-K1 cells. ATP-induced calcium, Fluo-8 fluorescence. actives 0.6% (n = 360,000). inhibition, % at 3 µM;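 active means inhibition above a per-plate cutoff, the plate's mean sample inhibition plus 3 SD, cut at about 24% in these data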;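 further: 0% = DMSO plus EC80 ATP and 100% = DMSO alone without ATP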
OX1R antag-2: human HCRTR1 antagonism | O43613 | CHO/OX1R cells, Fluo-8 calcium fluorescence, orexin A | inhibition, % at 5 µM | actives 0.43% (n = 330,000) | AID 434989;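 active means inhibition above its plate's threshold, mean inhibition of all tested compounds on the plate plus 3 SD, cut at about 37% in these data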;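 further: 0% = orexin A challenge wells and 100% = SB-334867-A antagonist wells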
CHO parental Ca: signal in parental CHO cells, OX1R antagonist counter-screen | actives 0.63% (n = 330,000) | parental CHO-K1, ATP-induced calcium, Fluo-8 fluorescence | inhibition, % at 5.6 µM;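 active means inhibition above that plate's mean sample inhibition plus 3 SD, cut at about 26% in these data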;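 further: 0% = ATP-challenged DMSO wells and 100% = DMSO wells without ATP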
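Test system: untransfected parental CHO cell line. Compound: one dose, 5.6 µM nominal. Detection: intracellular calcium via Fluo-8 no-wash fluorescent dye. Measure: % inhibition. Benchmarks: ATP-challenged DMSO wells low, unchallenged DMSO wells high.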
* marks the source's active call; other numbers are inactive results; . = no result shown. In the library only some 2.9% were active in any assay of this set; here they are far more common.

SMILES	M1 ag parental	OX1R antag-1	CHO-K1 Ca PAM	CHO-K1 Ca antag	OX1R antag-2	CHO parental Ca
O=C(NCCCN1CCOCC1)c1cc(Cl)ccc1Cl	1	7	19	2	-11	-8
COc1cccc(NC(=S)NC2CC(C)(C)NC(C)(C)C2)c1	0	13	-11	26*	-17	-8
O=c1cc(SCc2ccc(Cl)cc2Cl)nc[nH]1	0	.	10	-5	.	.
CNC(=O)COC(=O)c1ccccc1NC(=O)c1ccco1	1	27	-5	-1	-5	-14
O=C(CN1C(=O)c2ccc([N+](=O)[O-])cc2C1=O)NCC1CCCO1 (stereo not drawn)	0	68*	10	5	-7	3
O=C(CCc1nc(-c2ccccc2F)no1)Nc1ccc(Oc2ccccc2)cc1	8	55	-3	24*	62*	39*
C=C(C)c1cccc(C(C)(C)NC(=O)N2CCN(C(=O)OCC)CC2)c1	0	.	-6	-3	.	.
CCOc1ccc(Nc2oc(-c3cccs3)nc2C#N)cc1	1	57*	19	-20	19	4
COc1ccc(-c2csc(NC(=O)c3c(OC)cccc3OC)n2)cc1	3	68*	18	-14	2	-15
O=C(OCC(=O)N1CCC(c2ccccc2)=N1)c1ccc(Cl)s1	0	34*	5	-8	34	-16
O=C(COC(=O)c1ccc([N+](=O)[O-])o1)NC1CCCCC1	1	24*	3	-17	-30	-4
Cc1ccc(N(CC(=O)N2CC(=O)Nc3ccccc32)S(=O)(=O)c2ccc3c(c2)OCCO3)cc1	0	2	-3	29*	-21	-26
Cc1oc(-c2ccc(Cl)cc2)nc1CN1CCC(C(=O)NCCCN2CCCC(C)C2)CC1 (stereo not drawn)	0	10	7	-4	-9	5
O=C(COC(=O)c1cccc(C(F)(F)F)c1)NCc1ccccc1	3	32	21	-14	10	49*
Cc1[nH]n(-c2ccccc2)c(=O)c1C(c1cccc([N+](=O)[O-])c1O)c1c(C)[nH]n(-c2ccccc2)c1=O	15*	11	11	13	3	-2
COc1cc(S(=O)(=O)N2CCN(Cc3ccccc3)CC2)ccc1Br	1	14	-1	48*	-23	-21
CCC(C(=O)N1CCOCC1)n1nc(C)c2sc3ccccc3c2c1=O (stereo not drawn)	1	13	-11	-6	-19	-9
O=C(NC1CC1)c1ccc(CSCc2ccc(Cl)cc2)o1	5	.	-8	-1	.	.
CCOC(=O)C1=C(COC(=O)c2ccccc2OC(F)F)NC(=O)NC1C (stereo not drawn)	0	4	-18	-1	-29	-10
FC(F)(F)c1cnc(NNC(=S)Nc2ccccc2Cl)c(Cl)c1	16*	30	12	8	1	8
CCCN(CCC)C(=O)C1CCN(c2ccc(S(=O)(=O)N3CCOCC3)cc2[N+](=O)[O-])CC1	4	25	2	-6	-28	-17
CCCCNc1nc(NCc2ccccc2)nc2ccccc12	49*	.	-17	54*	.	.
COc1ccccc1C(=O)NC(=O)COC(=O)c1ccc([N+](=O)[O-])cc1	1	50*	7	-5	-16	-18
CCSc1nnc(-c2ccncc2)o1	0	3	8	-4	-5	-3
O=C(NCc1ccco1)c1ccc2nc3sc4c(c3c(=O)n2c1)CCCC4	.	87*	.	.	-1	-22
SMILES	M1 ag parental	OX1R antag-1	CHO-K1 Ca PAM	CHO-K1 Ca antag	OX1R antag-2	CHO parental Ca
CC1CC(C)CN(C(=O)CNC(=O)c2ccc3ccccc3c2)C1 (stereo not drawn)	3	74*	16	-4	-18	-10
O=C(Nc1ccc(Oc2ccccc2)nc1)C1CCN(Cc2cccc(F)c2)CC1	24*	-7	-2	8	-21	6
CC1(C)Cc2c(sc3ncn(N)c(=N)c23)CO1	-1	34	-4	27*	-1	-24
Cc1c(Cl)cccc1NC(=S)NCCc1ccccn1	2	3	29	-16	-14	-5
COc1ccc(-c2nc3cc(C)c(Br)c(C)n3c2Cc2ccc(C)cc2)cc1OC	1	.	-2	6	.	.
CCC(=O)NCC(c1ccco1)N1CCN(c2ccc(OC)cc2)CC1 (stereo not drawn)	17*	8	7	-1	-17	-11
S=C(NCCNC(=S)Nc1ccccc1Cl)Nc1ccccc1Cl	16*	3	-4	-10	3	8
CCC(C)(C(=O)NC1CCCCC1)N(C(=O)CC1NC(=O)NC1=O)c1c(C)n(C)n(-c2ccccc2)c1=O (stereo not drawn)	7	6	5	0	-7	-3
N#Cc1ccc(S(=O)(=O)N2CCCCC2c2cc(C(=O)N3CCOCC3)no2)cc1 (stereo not drawn)	0	.	-5	-1	.	.
COc1ccc(C(=O)Nc2ccc3ccccc3n2)c(OC)c1OC	3	57*	9	-12	-1	-17
O=C(Nc1ccccc1)c1cc(S(=O)(=O)NCc2ccncc2)ccc1Cl	13	6	-12	24*	-7	6
CC(=O)C1=C(O)C(=O)N(c2ccc(C)cc2)C1c1ccc([N+](=O)[O-])cc1 (stereo not drawn)	16*	27	15	14	-4	-6
CC(=O)NC(c1ccc(F)c(F)c1)c1nc(-c2ccccc2C)cs1 (stereo not drawn)	0	.	5	-2	.	.
CCN1C(=O)/C(=C/c2ccc(N3CCCC3)cc2)NC1=S	57*	27	-5	49*	74*	62*
O=C(NC1CC1)C1=C[C@@H](C2CCCCC2)C[C@@H](OCCCCO)O1	-1	27	-22	9	-17	-23
FC(F)(F)c1cc(CCN2CCNC[C@@H]2CC2CCCCC2)cc(C(F)(F)F)c1	0	-6	20	-16	12	51*
CCCCC[C@H](C)N1C[C@@H](COCc2ccccc2)Oc2cc(N3CCC[C@@H]3COC)ccc2S1(=O)=O	-1	.	2	-6	.	.
Clc1cccc(-c2cccc3nccn23)c1Cl	2	.	5	-6	.	.
Cc1ccc(C2=N/C(=C\c3cccnc3)C(=O)O2)cc1	0	0	1	-4	-1	7
CCOC(=O)C1CCN(C(=O)COC(=O)/C=C/c2ccc([N+](=O)[O-])cc2)CC1	6	26	15	-11	9	-4
COC(=O)CCN(C(=O)c1ccc(N2CCCC2)c([N+](=O)[O-])c1)c1ccccn1	1	16	21	-18	-10	-19
COc1cc(CC(=O)Nc2cc(S(=O)(=O)N3CCOCC3)ccc2N2CCCC2)cc(OC)c1OC	0	.	-6	0	.	.
O=C1/C(=C/c2cccc(Br)c2)SC(=S)N1CCC(=O)N(CCO)c1ccccc1	6	0	15	-5	-19	39*
Cc1cc(C)n(CCc2nc(-c3cc4ccccc4o3)cs2)n1	7	55	10	8	55*	38*

Source: PubChem
